The subject of assay [1] is Rattus norvegicus. Description: Antihypertensive activity in left kidney ligation and contralateral nephrectomy-induced hypertensive Sprague-Dawley rat model assessed as change in systolic blood pressure at 75 mg/kg, po administered via stomach tube. The assay is classed as functional, Artery. The method in brief:
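Conscious female rats made hypertensive by figure-8 ligature of left kidney, contralateral nephrectomy 1 week later. Dosed orally by stomach tube. Systolic pressure measured at the tail with occluding and sensing cuffs and a pressure transducer, before dosing and 1.5 and 4 h after. Values are group means of 4 or 8 rats.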

Assay [2] deals with Rattus norvegicus. In words: Antihypertensive activity in pithed rat assessed as change in sympathetic outflow activation-induced systemic pressor response at 20 mg/kg, iv at 2.5 Hz frequency. The format is functional. The method in brief: (§1)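 Pithed-rat preparation under ether anesthesia with artificial respiration, pretreated with atropine 1 mg/kg and d-tubocurarine chloride 1 mg/kg. Sympathetic outflow activated electrically at 2.5, 5 or 10 Hz. Carotid pressure responses taken before and after one or more test doses given via jugular vein. Reported as percent change in pressor response.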

The subject of assay [3] is Rattus norvegicus. In words: Antihypertensive activity in pithed rat assessed as change in sympathetic outflow activation-induced systemic pressor response at 40 mg/kg, iv at 2.5 Hz frequency. The assay is classed as functional. The essentials: as §1
The test system of assay [4] is Rattus norvegicus. In words: Antihypertensive activity in pithed rat assessed as change in sympathetic outflow activation-induced systemic pressor response at 20 mg/kg, iv at 5 Hz frequency. The format is functional. The essentials: as §1
Assay [5] relates to Rattus norvegicus. Description: Antihypertensive activity in pithed rat assessed as change in sympathetic outflow activation-induced systemic pressor response at 40 mg/kg, iv at 5 Hz frequency. The format is functional. The method in brief: as §1
Assay [6] has as its system Rattus norvegicus. In words: Antihypertensive activity in pithed rat assessed as change in sympathetic outflow activation-induced systemic pressor response at 20 mg/kg, iv at 10 Hz frequency. The format is functional. The essentials: as §1
The test system of assay [7] is Rattus norvegicus. Description: Antihypertensive activity in pithed rat assessed as change in sympathetic outflow activation-induced systemic pressor response at 40 mg/kg, iv at 10 Hz frequency. The assay is classed as functional. The method in brief:
as §1

Assay [8] concerns Rattus norvegicus. In words: Antihypertensive activity in pithed rat assessed as change in phenylephrine-induced systemic pressor response at 20 mg/kg, iv in presence of 2 mg/kg phenylephrine. The format is functional. The essentials: (§2)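 Ether-anesthetized, artificially respired rats pretreated with atropine 1 mg/kg and d-tubocurarine chloride 1 mg/kg. Carotid arterial pressure recorded; drugs given into the jugular vein. Pressor responses to iv phenylephrine measured before and after one or more iv doses of test compound. Reported as percent change in response.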

In assay [9] the test system is Rattus norvegicus. In words: Antihypertensive activity in pithed rat assessed as change in phenylephrine-induced systemic pressor response at 40 mg/kg, iv in presence of 2 mg/kg phenylephrine. The format is functional. The method in brief:
as §2

For assay [10], the system named is Rattus norvegicus. Description: Antihypertensive activity in pithed rat assessed as change in phenylephrine-induced systemic pressor response at 20 mg/kg, iv in presence of 4 mg/kg phenylephrine. The assay is classed as functional. The essentials:
as §2

For assay [11], the system named is Rattus norvegicus. Description: Antihypertensive activity in pithed rat assessed as change in phenylephrine-induced systemic pressor response at 40 mg/kg, iv in presence of 4 mg/kg phenylephrine. The assay is classed as functional. The essentials: as §2
Assay [12] deals with Rattus norvegicus. Description: Antihypertensive activity in pithed rat assessed as change in sympathetic outflow activation-induced systemic pressor response at 5 mg/kg, iv at 2.5 Hz frequency. The assay is classed as functional. The method in brief: as §1
Assay [13] concerns Rattus norvegicus. Description: Antihypertensive activity in pithed rat assessed as change in sympathetic outflow activation-induced systemic pressor response at 1 mg/kg, iv at 2.5 Hz frequency. The format is functional. The method in brief:
as §1

Assay [14] has as its system Rattus norvegicus. In words: Antihypertensive activity in pithed rat assessed as change in sympathetic outflow activation-induced systemic pressor response at 5 mg/kg, iv at 5 Hz frequency. The assay is classed as functional. The essentials:
as §1

Assay [15] relates to Rattus norvegicus. In words: Antihypertensive activity in pithed rat assessed as change in sympathetic outflow activation-induced systemic pressor response at 1 mg/kg, iv at 5 Hz frequency. The format is functional. The method in brief:
as §1

For assay [16], the system named is Rattus norvegicus. Description: Antihypertensive activity in pithed rat assessed as change in sympathetic outflow activation-induced systemic pressor response at 5 mg/kg, iv at 10 Hz frequency. The format is functional. The method in brief:
as §1

Assay [17] has as its system Rattus norvegicus. Description: Antihypertensive activity in pithed rat assessed as change in sympathetic outflow activation-induced systemic pressor response at 1 mg/kg, iv at 10 Hz frequency. The assay is classed as functional. The essentials:
as §1

The subject of assay [18] is Rattus norvegicus. In words: Antihypertensive activity in pithed rat assessed as change in phenylephrine-induced systemic pressor response at 5 mg/kg, iv in presence of 2 mg/kg phenylephrine. The format is functional. The essentials:
as §2

Assay [19] deals with Rattus norvegicus. Description: Antihypertensive activity in pithed rat assessed as change in phenylephrine-induced systemic pressor response at 1 mg/kg, iv in presence of 4 mg/kg phenylephrine. The assay is classed as functional. The essentials:
as §2

The subject of assay [20] is Rattus norvegicus. In words: Antihypertensive activity in pithed rat assessed as change in phenylephrine-induced systemic pressor response at 1 mg/kg, iv in presence of 2 mg/kg phenylephrine. The assay is classed as functional. The method in brief:
as §2

Assay [21] has as its system Rattus norvegicus. In words: Antihypertensive activity in pithed rat assessed as change in phenylephrine-induced systemic pressor response at 5 mg/kg, iv in presence of 4 mg/kg phenylephrine. The format is functional. The method in brief:
as §2

The test system of assay [22] is Rattus norvegicus. In words: Antihypertensive activity in pithed rat assessed as change in sympathetic outflow activation-induced systemic pressor response at 15 mg/kg, iv at 2.5 Hz frequency. The format is functional. The method in brief:
as §1

Assay [23] concerns Rattus norvegicus. In words: Antihypertensive activity in pithed rat assessed as change in sympathetic outflow activation-induced systemic pressor response at 15 mg/kg, iv at 5 Hz frequency. The format is functional. The method in brief: as §1
For assay [24], the system named is Rattus norvegicus. Description: Antihypertensive activity in pithed rat assessed as change in sympathetic outflow activation-induced systemic pressor response at 15 mg/kg, iv at 10 Hz frequency. The assay is classed as functional. The essentials: as §1
The test system of assay [25] is Rattus norvegicus. In words: Antihypertensive activity in pithed rat assessed as change in phenylephrine-induced systemic pressor response at 15 mg/kg, iv in presence of 2 mg/kg phenylephrine. The assay is classed as functional. The essentials: as §2
For assay [26], the system named is Rattus norvegicus. Description: Antihypertensive activity in pithed rat assessed as change in phenylephrine-induced systemic pressor response at 15 mg/kg, iv in presence of 4 mg/kg phenylephrine. The assay is classed as functional. The method in brief:
as §2

Assay [27] has as its system Rattus norvegicus. Description: Antihypertensive activity in pithed rat assessed as change in sympathetic outflow activation-induced systemic pressor response at 10 mg/kg, iv at 2.5 Hz frequency. The format is functional. The essentials: as §1
The subject of assay [28] is Rattus norvegicus. Description: Antihypertensive activity in pithed rat assessed as change in sympathetic outflow activation-induced systemic pressor response at 30 mg/kg, iv at 2.5 Hz frequency. The format is functional. The method in brief:
as §1

Assay [29] relates to Rattus norvegicus. Description: Antihypertensive activity in pithed rat assessed as change in sympathetic outflow activation-induced systemic pressor response at 10 mg/kg, iv at 5 Hz frequency. The assay is classed as functional. The essentials: as §1
The test system of assay [30] is Rattus norvegicus. Description: Antihypertensive activity in pithed rat assessed as change in sympathetic outflow activation-induced systemic pressor response at 30 mg/kg, iv at 5 Hz frequency. The format is functional. The essentials:
as §1

The test system of assay [31] is Rattus norvegicus. Description: Antihypertensive activity in pithed rat assessed as change in sympathetic outflow activation-induced systemic pressor response at 10 mg/kg, iv at 10 Hz frequency. The assay is classed as functional. The method in brief:
as §1

Assay [32] has as its system Rattus norvegicus. In words: Antihypertensive activity in pithed rat assessed as change in sympathetic outflow activation-induced systemic pressor response at 30 mg/kg, iv at 10 Hz frequency. The assay is classed as functional. The method in brief: as §1
Assay [33] deals with Rattus norvegicus. Description: Antihypertensive activity in pithed rat assessed as change in phenylephrine-induced systemic pressor response at 10 mg/kg, iv in presence of 2 mg/kg phenylephrine. The format is functional. The essentials: as §2
Assay [34] has as its system Rattus norvegicus. Description: Antihypertensive activity in pithed rat assessed as change in phenylephrine-induced systemic pressor response at 30 mg/kg, iv in presence of 2 mg/kg phenylephrine. The assay is classed as functional. The essentials: as §2
In assay [35] the test system is Rattus norvegicus. In words: Antihypertensive activity in pithed rat assessed as change in phenylephrine-induced systemic pressor response at 10 mg/kg, iv in presence of 4 mg/kg phenylephrine. The assay is classed as functional. The essentials: as §2
The subject of assay [36] is Rattus norvegicus. In words: Antihypertensive activity in pithed rat assessed as change in phenylephrine-induced systemic pressor response at 30 mg/kg, iv in presence of 4 mg/kg phenylephrine. The format is functional. The method in brief:
as §2

`CN1CC[N+](C)(C)Cc2ccccc21.[I-]`: the Activity with Rattus norvegicus [1] was -51 mmHg.

On to `N=C(N)N1CCNc2ccccc2C1.O=[N+]([O-])O`, for which the Activity with Rattus norvegicus [1] was -55 mmHg; in the assay with Rattus norvegicus [2], -39%; with Rattus norvegicus [3], -82%; in the assay with Rattus norvegicus [4] it was -50%; in the assay on Rattus norvegicus [5], -100%; in the assay with Rattus norvegicus [6], -58%. For the same compound, the Activity with Rattus norvegicus [7] was -86%; in the assay with Rattus norvegicus [8], 8%; in the assay with Rattus norvegicus [9], 3%; in the assay with Rattus norvegicus [10], 5%; in the assay on Rattus norvegicus [11], 10%.

For the compound `N=C(N)N1CCNc2ccc(Cl)cc2C1.O=[N+]([O-])O`, the Activity with Rattus norvegicus [1] is -34 mmHg.

On to `C[N+]1(C)CCNc2ccc(Cl)cc2C1.[I-]`, for which, in the assay with Rattus norvegicus [1], the Activity is on record as -4 mmHg.

As to `C[N+]1(C)CCn2c3c(c4cccc(c42)C1)CCCC3.[I-]`, the Activity in the assay with Rattus norvegicus [1] is 3 mmHg.

Consider `CCN1CC[N+](C)(CC)Cc2ccccc21.[I-]` (centres undefined), for which the Activity in the assay with Rattus norvegicus [1] is recorded as -21 mmHg.

Regarding `COc1cc2c(cc1OC)NCC[N+](C)(C)C2.[I-]`, the Activity in the assay with Rattus norvegicus [1] worked out at 2 mmHg.

Regarding `N=C(N)N1CCN2CCc3cccc(c32)C1.O=[N+]([O-])O`, in the assay with Rattus norvegicus [1], the Activity is reported as -12 mmHg.

For the compound `N=C(N)NCCN1CCCCCCC1` [GUANETHIDINE], the Activity with Rattus norvegicus [12] is -100%; in the assay with Rattus norvegicus [13], -85%; in the assay with Rattus norvegicus [14], -100%; with Rattus norvegicus [15] it was -72%; in the assay with Rattus norvegicus [16], -94%; in the assay on Rattus norvegicus [17] it was -65%. Besides, the Activity in the assay with Rattus norvegicus [18] was 160%; with Rattus norvegicus [19] it was 57%; in the assay on Rattus norvegicus [20] it was 64%; in the assay with Rattus norvegicus [21] it was 105%.

In the case of `C[N+]1(C)CCN2CCc3cccc(c32)C1.[I-]`, the Activity in the assay on Rattus norvegicus [1] is -48 mmHg; in the assay with Rattus norvegicus [12] it was -42%; with Rattus norvegicus [22] it was -93%; in the assay on Rattus norvegicus [14] it was -40%; with Rattus norvegicus [23] it was -87%; in the assay with Rattus norvegicus [16] it was -47%. The Activity is -91% with Rattus norvegicus [24]; 68% with Rattus norvegicus [18]; 87% in the assay on Rattus norvegicus [25]; 18% in the assay with Rattus norvegicus [21]; 12% in the assay with Rattus norvegicus [26].

For `C[N+]1(C)CCNc2ccccc2C1.[I-]`, the Activity was -46 mmHg in the assay with Rattus norvegicus [1]; 10% in the assay with Rattus norvegicus [27]; -38% with Rattus norvegicus [28]; 9% in the assay on Rattus norvegicus [29]; -34% with Rattus norvegicus [30]; 1% in the assay with Rattus norvegicus [31]. The Activity with Rattus norvegicus [32] was -35%; in the assay with Rattus norvegicus [33], 23%; with Rattus norvegicus [34], 44%; in the assay with Rattus norvegicus [35], 39%; in the assay with Rattus norvegicus [36], 74%.

Regarding `N=C(N)N1CCn2c3c(c4cccc(c42)C1)CCCC3.O=[N+]([O-])O`, the Activity in the assay on Rattus norvegicus [1] was -8 mmHg.

Consider `N/C(CN1CCNc2ccccc2C1)=N\O`, for which the Activity in the assay on Rattus norvegicus [1] was -12 mmHg.

For `CN1CCN(C(=N)N)Cc2ccccc21.O=[N+]([O-])O`, the Activity in the assay on Rattus norvegicus [1] was -60 mmHg; in the assay on Rattus norvegicus [2], -83%; with Rattus norvegicus [27] it was -73%; in the assay with Rattus norvegicus [4], -83%; in the assay with Rattus norvegicus [29], -67%; with Rattus norvegicus [6] it was -82%. In addition, the Activity was -57% in the assay with Rattus norvegicus [31]; -26% in the assay on Rattus norvegicus [8]; -14% in the assay with Rattus norvegicus [33]; -20% in the assay on Rattus norvegicus [10]; -5% with Rattus norvegicus [35].

Consider `CC1CNc2ccccc2C[N+]1(C)C.[I-]` (centres undefined), for which, in the assay on Rattus norvegicus [1], the Activity is listed as -4 mmHg.

These data come from ChEMBL document CHEMBL3244258, “Derivatives of tetrahydro-1,4-benzodiazepines as potential antihypertensive agents” (1977).
